Hit rate of the full screen: of about 370,000 compounds, about 1,200 (0.32%) were called active. The entries come from a sample that favours actives as a whole. Unmarked numbers belong to inactive results.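 The calls were made as follows: active = inhibition above the mean of all tested compounds plus 3 SD, set per campaign (cut at about 25% in these data); inactive = the rest.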
biological target: Tyrosyl-DNA phosphodiesterase 2 (Homo sapiens) (UniProt O95551); test: human TDP2 enzyme inhibitors, primary screen, biochemical, epi absorbance, recombinant enzyme (AID 720702); settings: recombinant TDP2, T5PNP hydrolysis, p-nitrophenol absorbance 415 nm; at 12.8 µM; hits give high values;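 also: 0% = DMSO with enzyme and 100% = buffer with substrate but no TDP2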
Procedure, shortened: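 test system = human TDP2 enzyme | input = TDP2 enzyme at 120 nM final | medium = 50 mM Tris-HCl pH 7.5 with Mg2+, KCl, DTT, BSA | also added = T5PNP substrate, 5 mM | times = 2 h at 37 °C | technique = epi absorbance | benchmarks = high control without enzyme, low control DMSO plus TDP2 | replication = each compound tested once, singlicate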

Tyrosyl-DNA phosphodiesterase 2 (Homo sapiens), sequence (O95551 whole entry, looked up): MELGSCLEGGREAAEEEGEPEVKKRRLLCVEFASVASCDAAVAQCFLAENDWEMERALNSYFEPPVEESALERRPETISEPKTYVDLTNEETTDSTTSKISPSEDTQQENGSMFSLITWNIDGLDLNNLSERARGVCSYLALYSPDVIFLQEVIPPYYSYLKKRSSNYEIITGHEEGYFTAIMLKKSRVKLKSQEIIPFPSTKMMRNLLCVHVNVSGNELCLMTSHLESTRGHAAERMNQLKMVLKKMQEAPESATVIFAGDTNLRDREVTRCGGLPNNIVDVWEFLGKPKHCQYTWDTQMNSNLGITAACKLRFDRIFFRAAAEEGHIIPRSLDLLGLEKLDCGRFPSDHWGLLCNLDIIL

Row | SMILES | inhibition
1 | CCCCNC(=O)C[C@H]1C[C@@]2(C(=O)OC)C(=C[C@H](COCc3ccccc3)O[C@@H]2C)N(Cc2ccc(Cl)cc2Cl)C1=O | -0.01%
2 | NS(=O)(=O)c1ccc(CCNC(=O)c2nc(CS(=O)(=O)c3ccc(Cl)cc3)no2)cc1 | -7.74%
3 | CCCOc1ccc(Oc2c(Cl)cnn(Cc3cccc4ccccc34)c2=O)cc1 | -7.56%
4 | O=S(=O)(Nc1ccc(O)c2ccccc12)c1ccc(OC(F)(F)F)cc1 | 46.3% (active)
5 | COc1ccc(S[C@]2(C(=O)N(C)C)CC(=O)N(c3ccc(OC)cc3)[C@@H]2c2ccc(OC)cc2)cc1 | -13.2%
6 | COc1cccc(CNC(=O)C2CCCN(c3nc4ccccc4o3)C2)c1OC (configuration not stated) | -1.52%
7 | CC1CCCC(NC(=O)c2cc(-c3ccncc3)nc3ccccc23)C1C (configuration not stated) | 68.1% (active)
8 | O=C1Nc2ccccc2OC1CC(=O)N1CCCCCCC1 (configuration not stated) | 4.41%
9 | Cc1ccc(C(=O)Nc2c(-c3ccccc3)[nH][nH]c2=O)cc1 | 44.4% (active)
10 | COc1ccc2c(c1)C(C)=CC(C)(C)N2C(=O)CNCc1ccc2c(c1)OCO2 | 4.77%
11 | CCOC(=O)c1ccc(Nc2cc3ccccc3c(=O)[nH]2)cc1 | 44.6% (active)
12 | CCC[C@H]1C(=O)CC[C@@]23CCCN2C(=O)CCC[C@@H]13 | 2.8%
13 | Cc1ccc(S(=O)(=O)N(CCCN(C)C)Cc2ccc3c(c2)OCO3)cc1 | 3.37%
14 | Cc1coc2c(O)cc3c(c12)OC1(N2CCCCC2)C(=O)NCCCC31 (configuration not stated) | 24.4%
15 | O=C(OCC(=O)N1CCN(c2ccccc2)CC1)c1ccc([N+](=O)[O-])s1 | 31.9% (active)
16 | CCOC(=O)N1CCC(c2cc(=O)n(-c3ccccc3)[nH]2)CC1 | 79.4% (active)
17 | Cc1ccc(NC(=O)Cc2nnc(SCC(=O)Nc3nncs3)n2C)cc1 | 9.72%
18 | COC(=O)[C@]12C[C@H](CC(=O)NCCCN3CCCC3=O)C(=O)N(CCc3ccc(OC)c(OC)c3)C1=C[C@H](COCc1ccccc1)O[C@@H]2C | 5.78%
19 | Cc1cccc(C(=O)OCC(=O)Nc2sccc2C(N)=O)c1C | -12.7%
20 | NS(=O)(=O)c1cc(C(=O)OCC(=O)NNC(=O)c2ccccc2)ccc1Cl | -0.47%
21 | CC1=C2C(=O)OC(c3ccoc3)C2(C)CCC1 (configuration not stated) | -14.5%
22 | O=C1c2ccccc2-c2ncnc3c(N4CCOCC4)cc(N4CCOCC4)c1c23 | -13.8%
23 | CCOC(=O)c1ccc(NC(=O)c2c(NCc3ccccc3)[nH]c(=O)[nH]c2=O)cc1 | 1.1%
24 | O=C1Nc2ccc([N+](=O)[O-])cc2C1=Nc1cccc(CO)c1 | 36.9% (active)
25 | Cc1cc(C)n2ncc(C(=O)Nc3ccc4c(c3)OCCO4)c2n1 | -3.81%
26 | CCOC(=O)C1=C(C(=O)OCC)C2N(Cc3ccc(C#N)cc3)c3ccccc3[C@@]23C[C@@H](C(=O)OC)N(S(=O)(=O)c2ccc(F)cc2)C3=N1 (some centres not stated) | 3.59%

Row | SMILES | inhibition
27 | O=S(=O)(c1ccc2c(c1)OCCCO2)N1CCN(S(=O)(=O)c2c(F)cccc2F)CC1 | -13.6%
28 | CCCCNC(=O)C[C@@H]1C(=O)N(CCc2ccc(Cl)cc2)C2=CCCC[C@]21C(=O)OCC | 8.61%
29 | CCOc1ccc(Oc2c(Cl)cnn(-c3ccc(C)cc3)c2=O)cc1 | -6.6%
30 | CCSc1nnc(SCC(=O)NNC(=O)c2ccccc2F)s1 | 24.7% (active)
31 | CCCCCc1ccc(-c2ccc(OCC)cc2)nc1 | -8.17%
32 | C[C@H](C(=O)N(C)c1ccccc1)[C@@H](O)c1ccc2ccccc2c1 | 6.57%
33 | Cc1ccsc1C(C(=O)NC1CCCCC1)N(C(=O)Cc1cccs1)C1CC1 (configuration not stated) | -13.4%
34 | c1ccc(Cc2cc[n+](Cc3ccccc3)cc2)cc1 | 6.8%
35 | O=C(OCC(=O)N1CCOCC1)c1ccc(N2CCOCC2)c([N+](=O)[O-])c1 | -4.23%
36 | COc1cc(NC(=O)COC(=O)c2ccc([N+](=O)[O-])s2)cc(OC)c1OC | 31.6% (active)
37 | COCCCNC(=O)c1ccc(CNS(=O)(=O)c2ccc(NC(C)=O)cc2)cc1 | -0.2%
38 | CCCCC1=CC2=CC(=O)C(C)(OC(=O)CC)C(=O)C2=CN1CCCOC(C)C (configuration not stated) | 13.3%
39 | COc1ccc([N+](=O)[O-])cc1C1NN=C(c2cccc3ccccc23)S1 (configuration not stated) | 3.04%
40 | CCc1ccc(OCC(=O)OC(C)C(=O)NC2CC2)cc1 (configuration not stated) | -6.8%
41 | CC1=C(C(=O)N(C(C)C)C(C)C)CC(CC(=O)NCCCCc2ccccc2)C(=O)N1CCC1=CCCCC1 (configuration not stated) | -5.04%
42 | CN1c2ccc(C=O)c3c(C=O)ccc(c23)N(C)C1(C)C | 48.6% (active)
43 | O=C(CN1CCN(c2cccc(Cl)c2)CC1)Nc1ccc(S(=O)(=O)N2CCOCC2)cc1 | -4.18%
44 | Cc1ccc(S(=O)(=O)/N=C2\C=C(NS(=O)(=O)c3ccc(C)cc3)C(=O)c3ccccc32)cc1 | 4.19%
45 | Cc1ccc(C2=CCN(C)C(=O)N2c2ccc(Cl)cc2)cc1 | 8.05%
46 | O=C(NC1CC1)c1ccc(-c2ccccc2)cc1 | -8.19%
47 | O=C(OCc1ccccc1)N1CCC2CC1c1ccc(-c3ccc4c(c3)OCO4)cc12 (configuration not stated) | -3.35%
48 | COc1cccc(NC(=O)C2C(c3ccccc3)C2(Cl)Cl)c1 (configuration not stated) | 0.37%
49 | C=CCN(C)CC#Cc1ccccc1 | -6.66%
50 | CCOC(=O)c1ccc(NC(=O)C2CC(=O)Nc3nc4ccccc4n32)cc1 (configuration not stated) | -14.1%
51 | COC(=O)C1CN(Cc2cn(Cc3ccc(F)cc3)nn2)CCS(=O)(=O)N1Cc1ccc(Cl)cc1 (configuration not stated) | -3.71%
52 | CCOC(=O)c1c(C)[nH]c2c1-c1ccccc1C(=O)C2=O | 55.1% (active)

Row | SMILES | inhibition
53 | O=C(CSc1nc2sc3c(c2c(=O)n1-c1ccccc1)CCCC3)NN=Cc1ccc(OCc2ccccc2)cc1 | 8.18%
54 | COc1ccc(-c2[nH][nH]c(=O)c2NC(=O)c2ccc([N+](=O)[O-])cc2)cc1 | 19.5%
55 | CCCCNC(=O)C(C)N(CCN(C)C)C(=O)CCCCCN1C(=O)NC(c2ccc(Cl)cc2)C(C(=O)OCc2ccccc2)=C1C (configuration not stated) | -0.25%
56 | COCCNc1nnc(SCC(=O)NNC(=O)c2ccco2)s1 | 5.04%
57 | CCOC(=O)C1=C(C)c2ccccc2OC1C(=O)OCC (configuration not stated) | -3.4%
58 | C=CCn1c(N)c(C(=O)OCC(C)C)c2nc3ccccc3nc21 | 30.5% (active)
59 | COC(=O)[C@]12C[C@H](CC(=O)N3CCOCC3)C(=O)N(Cc3ccc(Cl)cc3Cl)C1=C[C@H](C(C)C)O[C@@H]2C1CC1 | -1.98%
60 | NC(=O)c1ccsc1NC(=O)COC(=O)COc1ccc(C=O)cc1 | 2.52%
61 | O=C(C1CCCN1S(=O)(=O)c1ccccc1)N1CCc2ccccc2C1 (configuration not stated) | -6.17%
62 | CCOC(=O)C1=C(C)OC(N)=C(C#N)C1c1cncc(-c2ccc(F)cc2)c1 (configuration not stated) | 2.25%
63 | CN(C)c1ccc(N/C=C/C(=O)C(F)(F)F)cc1 | 40.7% (active)
64 | O=C(NCCC1=CCCCC1)C1CCN(S(=O)(=O)c2ccc(Cl)s2)CC1 | 6.48%
65 | CCN1C(=O)c2cccc3c(N)ccc1c23 | 30.9% (active)
66 | COc1ccc(C(=O)C(C)OC(=O)c2cccc(S(=O)(=O)Nc3c(C)n(C)n(-c4ccccc4)c3=O)c2)cc1 (configuration not stated) | -13.4%
67 | O=C(NC1=CC(=O)c2ccccc2C1=O)c1ccccc1 | 44.5% (active)
68 | Cc1nc([N+](=O)[O-])cn1CC(=O)Nc1ccc(Cl)cc1 | 7.84%
69 | COc1ccc(CSc2nnc(SCC(=O)Nc3ccccc3C(F)(F)F)s2)cc1 | -0.45%
70 | O=c1[nH][nH]c(C(F)(F)F)c1C=NCc1ccccc1Cl | 4.32%
71 | CCN1C(=O)c2cccc3c(S(=O)(=O)Nc4ccccc4O)ccc1c23 | -2.02%
72 | Cc1ccc(-n2c(SCC(=O)Nc3ccc(S(=O)(=O)Nc4nccs4)cc3)nnc2-c2ccncc2)cc1 | -0.21%
73 | Nc1nc(O)c(CC(=O)O)s1 | 27.2% (active)
74 | Nc1nc2n(n1)C(c1ccco1)CC(c1ccc(Cl)c(Cl)c1)N2 (configuration not stated) | -12.1%
75 | CC1=NN(C(=O)Cc2ccc(C)cc2)C(O)(c2cccnc2)C1 (configuration not stated) | -0.61%
76 | COc1ccc(-c2ccc3c(n2)CCCN3S(=O)(=O)c2ccc(C)cc2)cc1 | 4.76%
77 | Cc1ccc(-n2c(SCC(=O)Nc3ccc(S(=O)(=O)Nc4nccs4)cc3)nnc2-c2cccnc2)cc1 | -18.4%
78 | COc1ccccc1C(=O)CSc1nnc(-c2ccccn2)n1-c1ccccc1 | -12.9%

Row | SMILES | inhibition
79 | COc1ccc(C(=O)NCc2ccc(Cl)cc2)cc1S(=O)(=O)N1CCCC1 | -0.23%
80 | COc1ccc(NC2=CC(=S)NC(C)(C)C2)cc1 | -0.55%
81 | CC1(C)OC(=O)C(=CSc2ccc(C(C)(C)C)cc2)C(=O)O1 | -0.61%
82 | CCCNC(=O)CCn1cc(-c2ccc(OC)cc2)nc1CCN | -1.08%
83 | COc1ccc2c(c1)C(=O)Nc1cc(Cl)ccc1N2 | -17%
84 | C=CCN(Cc1ccc2c(c1)OCO2)C(C#CC1CC1)C(C)(C)C (configuration not stated) | 0.99%
85 | CCCCN(C)C(=O)c1ccc2c(c1)N(CC)C(=O)c1ccccc1S2(=O)=O | 7.54%
86 | Cc1cc(C)c(S(=O)(=O)NN=C2c3ccccc3[C@H]3Cc4csc[n+]4[C@@H]23)c(C)c1 | 25.7% (active)
87 | COc1cccc(Cn2cc(COC(=O)Nc3ccc(F)cc3)nn2)c1 | 4.69%
88 | CCOC(=O)c1cccc(NC(=O)CN(C)S(=O)(=O)c2ccc(-c3cocn3)s2)c1 | -8.94%
89 | COc1ccc(-c2ccc3nnc(SCC(=O)Nc4ccc(NC(C)=O)cc4)n3n2)cc1 | -3.62%
90 | Cc1nn2cc(-c3ccc(Cl)cc3)cnc2c1Br | 4.6%
91 | Cc1cc2nc3c(=O)[nH]c(=O)nc-3n(C[C@H](O)[C@H](O)[C@H](O)CO)c2cc1C | 3.4%
92 | CC1CN(CCOc2ccccc2[N+](=O)[O-])CC(C)O1 (configuration not stated) | 14%
93 | O=C1C(=O)N(Cc2ccc(-c3ccsc3)cc2)c2ccc(OC(F)(F)F)cc21 | 3.8%
94 | COC(=O)[C@H](C(C)C)N(CCCc1cn(Cc2ccccc2)nn1)S(=O)(=O)c1ccc(F)cc1Br | -3.1%
95 | CCN(CC)CCN1C(=O)C2C(C(=O)Nc3ccc(Br)cc3)C3C=CC2(O3)C1C(=O)NC1CCCCC1 (configuration not stated) | 27.5% (active)
96 | COc1ccc(N2CCN(CCNS(=O)(=O)c3ccc(Cl)s3)CC2)cc1 | -1.58%
97 | O=C(NCCCCO)C(F)(F)C(F)(F)C(F)(F)C(=O)NCCCCO | -4.23%
98 | Cc1ccc(CCNC(=O)C2CCN(S(=O)(=O)N3CCCC3)CC2)cc1 | 3.54%
99 | Cc1nc(CNc2ncnc3ccc(-c4ccc5c(c4)OCO5)cc23)cs1 | 0.28%
100 | COc1ccc(C(=O)OCc2cc(=O)n3ccsc3n2)cc1F | -6.94%
101 | CSc1ccccc1OCc1cc(C(=O)N(C)CCc2c(C)n[nH]c2C)no1 | 6.82%
102 | CCOc1ccc(N(CC(=O)Nc2c(C)n(C)n(-c3ccccc3)c2=O)S(=O)(=O)c2ccc(Cl)s2)cc1 | -6.34%

Reference: PubChem BioAssay AID720702 (The Scripps Research Institute Molecular Screening Center, 2013)
